Article PMC2612038 (Journal of molecular biology, 2008)
“Also recorded” adds a separate entry of the source. Where two headings read alike, the source gives them in different places.

What was measured:
[1] = Pulsed magnetic field gradient/diffusion NMR of free Hdm2-ABD; type: physicochemical; conditions: 1 mM 15N-Hdm2-ABD, 10 mM sodium phosphate, 10 mM NaCl, pH 6; dioxane standard
Outline: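 Diffusion was recorded at 600 MHz on 1 mM 15N-Hdm2-ABD in 10 mM sodium phosphate, 10 mM NaCl, pH 6. A 15N-filtered BPP-MAXY-D sequence gave 1D spectra across gradient strengths of 1–60 G cm−1. Dioxane served as internal standard to normalise for solution conditions. Equivalent unfolded chain length was estimated from Rh = (2.21 ± 1.07)N^(0.57 ± 0.02).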

[2] = Sedimentation velocity AUC of the isolated polypeptide; type: physicochemical
Outline: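 Sedimentation velocity was run at 50,000 rpm and 20 °C, with Rayleigh interference scans every 1 min. Samples were dialysed into 10 mM sodium phosphate pH 6.0 with 10 mM NaCl (150 mM for high ionic strength), and the dialysate was the reference. Analysis used c(s) with maximum-entropy regularisation (p = 0.7, n = 100), with s from main-peak integration and weight-average f/f0. c(M) came from c(s). c(s, f/f0) used an f/f0 grid of 1.2–2.2 and s of 0.1–5 S.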

[3] = Structure in isolation; type: physicochemical; conditions: for structure in isolation: absence of oppositely charged partner
Outline: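 Uniformly 13C/15N-labelled Hdm2-ABD (2 mM) was studied in 10 mM sodium phosphate, 10 mM NaCl, 0.01% azide, 6% D2O, pH 6.0, 25 °C. Backbone assignments came from HSQC, CT-HNCA, CT-HN(CO)CA, HNCACB and CBCA(CO)NH spectra, and side chains from C(CO)NH- and H(CCO)NH-TOCSY. 1H was referenced to external TSP, with 13C/15N referenced indirectly.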

[4] = cited from earlier work
[5] = tested on: 15-residue peptide containing the H1 segment of Hdm2; conditions: cited from earlier work
[6] = target: Hdm2-ABD (Homo sapiens, UniProt Q00987); conditions: cited from earlier work
Sequence of Hdm2-ABD (Q00987 210-304): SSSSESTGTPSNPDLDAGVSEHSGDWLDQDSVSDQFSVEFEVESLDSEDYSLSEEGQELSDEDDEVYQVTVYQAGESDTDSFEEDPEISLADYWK

[7] = tested on: 15N-Hdm2-ABD; conditions: 3 equivalents; cited from earlier work
[8] = tested on: mouse fibroblasts; conditions: cited from earlier work
[9] = tested on: Mdm2; conditions: cited from earlier work
[10] = cited from earlier work; remark: listed apart in the source
[11] = tested on: nucleoli of Arf-null NIH 3T3 mouse fibroblasts; experiment: Nucleolar localization after nuclear micro-injection; type: cell-based; conditions: 0.5 mg/mL TR-A1-mini injected into nuclei; 33/42 cells; 4 hour recovery
[12] = tested on: Arf-null NIH 3T3 mouse fibroblasts; experiment: BrdU incorporation / cell cycle arrest assay after nuclear micro-injection; type: cell-based; conditions: peptide 2–4 mg/ml, BrdU 10 μM, 8 hours, 3 independent experiments
[13] = tested on: Mdm2; experiment: Nucleolar co-localization with endogenous Mdm2 after nuclear micro-injection; type: cell-based, mouse; conditions: for cells with co-localization with Mdm2 in nucleoli: 0.5 mg/mL TR-A1-mini injected into nuclei, 4 hour recovery, anti-mdm2 2A10
[14] = tested on: 15N-Hdm2-ABD; experiment: 2D 1H-15N HSQC NMR of 15N-Hdm2-ABD with Arf peptide; type: binding, human
Outline: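 15N-Hdm2-ABD was expressed in E. coli in MOPS minimal medium with 15NH4Cl and purified. […] Combined shift perturbation: Δδ1H/15N = [(Δδ1HN)² + 0.0289·(Δδ15NH)²]^1/2, each difference taken as bound minus free.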

[15] = tested on: Hdm2-ABD lacking the H1 and/or H2 segments; experiment: CD co-assembly of A1-mini with Hdm2-ABD lacking H1 and/or H2 segments; type: binding, human; conditions: deletion of the H1 and/or H2 segments (Suppl. Fig. 1)
[16] = Solubility; type: physicochemical; conditions: co-assemblies with Hdm2-ABD
[17] = target: Arf-binding domain of Hdm2 (Hdm2-ABD), residues 210-304 (human, UniProt Q00987 210-304); experiment: circular dichroism
Sequence of Arf-binding domain of Hdm2 (Hdm2-ABD), residues 210-304 (Q00987 210-304): as above

[18] = 0.5 mM, 20 °C, 10 mM sodium phosphate pH 6.0, 10 mM NaCl, c(s) model

Molecule: Hdm2-ABD: Hdm2 domain spanning residues 210-304 (Arf-binding domain)
- radius of hydration (Rh), free [1]: 25.7 Å
- frictional ratio (f/f0), isolated [2, 18]: 2.18
- sedimentation coefficient (s), isolated [2, 18]: 1.0 S
- molecular mass by AUC, isolated ([2]; 0.5 mM, 20 °C, pH 6.0, 10 mM NaCl): ~ 10,900 Da
- structure in isolation [3]: intrinsically unstructured
- secondary 13Cα chemical shift values (Δδ13Cα) ([3]; free Hdm2-ABD, pH 6.0, 25 °C (Suppl. Fig. 7B)): close to zero
- structure in isolation [4]: intrinsically unstructured in isolation

Molecule: residues 1-15 of p14^Arf: peptide corresponding to residues 1-15 of p14^Arf (MVRRFLVTLRIRRAC; UniProt Q8N726 1-15, looked up, fragment)
- assembly with 15-residue H1 peptide of Hdm2 [5]: irreversibly assembled into bi-molecular oligomers
- irreversible assembly into bi-molecular oligomers with Hdm2-ABD [6]: irreversibly assembled into bi-molecular oligomers

Molecule: mArf-N37: 37-residue intrinsically unstructured N-terminal fragment of p19^Arf (MGRRFLVTVRIQRAGRPLQERVFLVKFVRSRRPRTAS; UniProt Q64364 1-37, looked up, fragment)
- effect on 15N-Hdm2-ABD resonances [7]: broaden beyond detection
- Hdm2-ABD concentration at which complete conversion to β-strand occurs ([6]; 1 molar equivalent of peptide): ≥ 10 µM
- cell cycle arrest [8]: exhibited cell cycle arrest activity in vivo
- p53-dependent cell cycle arrest ([8]; mouse fibroblasts): caused p53-dependent cell cycle arrest in mouse fibroblasts
- structure in isolation [4]: intrinsically unstructured in isolation
- binding to Mdm2 [9]: bound to Mdm2
- co-assembly with Mdm2 in nucleoli ([9]; in cells): co-assembled specifically with Mdm2 in nucleoli

Molecule: (AEAEAKAK)2
- self-assembly [10]: self-assembled into β-strand-rich structures with fibrilar characteristics

Molecule: N-CGGGGGRRFLVTVR-C [TR-A1-mini]
- injected cells with nucleolar localization [11]: 79%
- inhibition of BrdU incorporation / cell cycle arrest [12]: did not inhibit the incorporation of bromo-deoxyuridine (BrdU) into DNA
- cells with co-localization with Mdm2 in nucleoli [13]: 7%
- cells with nucleoplasmic Mdm2 and nucleolar TR-A1-mini localization ([13]; Fig. 5, nuclear injection): 93%

Molecule: CC(C)C[C@H](NC(=O)[C@H](Cc1ccccc1)NC(=O)[C@H](CCCNC(=N)N)NC(=O)[C@H](CCCNC(=N)N)NC(=O)CN)C(=O)N[C@H](C(=O)N[C@H](C(=O)N[C@H](C(=O)N[C@@H](CCCNC(=N)N)C(=O)O)C(C)C)[C@@H](C)O)C(C)C [A1-mini]
- inhibition of BrdU incorporation / cell cycle arrest [12]: did not cause cell cycle arrest; also recorded: No significant differences in the percentage of cells undergoing DNA replication
- cells with co-localization with Mdm2 in nucleoli [13]: 7%
- sedimentation state, isolated ([2]; AUC, data not shown): sedimented as a monomer
- Δδ13Cα, 1H-1H NOE and heteronuclear NOE differences of 15N-Hdm2-ABD ([14]; absence vs presence of A1-mini, data not shown): significant differences in these parameters were not detected
- 1H-15N HSQC resonance intensities of 15N-Hdm2-ABD ([14]; in presence of four-fold molar excess A1-mini (Suppl. Fig. 5B)): significant reduction in the intensity; also recorded: reduced significantly
- structure in isolation [3]: intrinsically unstructured
- co-assembly with Hdm2-ABD deletion variants [15]: complete abrogation of co-assembly
- solubility of peptide/Hdm2-ABD co-assemblies [16]: > 1000 µM

Molecule: residues 1-15 of p19^Arf: peptide from the N-terminus of p19^Arf spanning residues 1-15 (MGRRFLVTVRIQRAG; UniProt Q64364 1-15, looked up, fragment)
- binding to Hdm2-ABD [6]: bound to Hdm2-ABD

Molecule: GRRFLVTVR [A1-mini, peptide of residues 2-10 of mouse Arf (p19Arf)]
- Kd [17]: ~200 µM
